EBNA-1 inhibitor – blocks EBNA-1 binding to DNA | inhibition, % at 14.8 µM | 0.34% of 300,000 active | EBNA-1 DNA binding, fluorescence polarization; in the data active = inhibition above about 28%
GRIN3A LBD mod – NR3A (human) ligand-binding domain modulation; NR3A LBD differential scanning fluorimetry, Tm shift; 0% = protein alone, 100% = glycine-bound protein; Tm shift relative to glycine control, % at 25 µM; 2.5% of 340,000 active; AID 1259313;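 active = melting temperature shift of at least 10% of the positive control shift, at one fixed dose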
DNA FID counter – counter-screen for HCV NS3 helicase inhibitors: DNA intercalator displacement; inhibition, % at 7.9 µM; 0.17% of 290,000 active; DNA fluorescent intercalator displacement, fluorescence; in the data active = inhibition above about 37%;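 note: 0% = vehicle and 100% = reference compound; higher means more ethidium bromide displaced from hairpin DNA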
FGF22 binding-1 – binders of recombinant human FGF22 by thermal shift. Q9HCT0. AID 651658. activity (Tm shift, normalised), % at 9.99 µM. SYPRO orange fluorescence; percent of sucrose octasulfate shift, DMSO zero. 1.5% of 340,000 active;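 active = mean Tm shift, scaled 0 neutral to 100 positive control, at about 1.3% or above, every replicate too, limit read from the data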
Target sequence (Q9HCT0 whole entry, looked up): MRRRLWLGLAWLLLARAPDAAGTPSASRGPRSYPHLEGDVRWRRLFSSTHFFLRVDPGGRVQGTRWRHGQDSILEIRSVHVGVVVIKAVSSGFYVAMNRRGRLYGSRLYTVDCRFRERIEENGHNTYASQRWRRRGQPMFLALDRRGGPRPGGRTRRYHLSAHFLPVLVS
NS3 helicase inh – inhibitors of Hepatitis C virus NS3 helicase | NS3 helicase DNA unwinding, Cy5 molecular beacon fluorescence | inhibition, % at 10.9 µM | 0.56% of 290,000 active | AID 1800;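 active = inhibition above the mean of all tested compounds plus 3 SD, set per campaign, cut at about 35% in these data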;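 note: 0% = DMSO wells and 100% = thioflavine S control wells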
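Measured by: Cy5 fluorescence, 0 and 60 min reads / Assay system: NS3 helicase fragment of HCV / Control set: low DMSO, high thioflavine S at 110 µM / Times: 1 h reaction at 25 °C, ATP-initiated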
ZTA counter – blocks Epstein-Barr virus ZTA, an EBNA-1 counter-screen; P03206; ZTA-DNA binding, fluorescence polarization; inhibition, % at 11 µM; 0.15% of 320,000 active; AID 2234; in the data active = inhibition above about 33%
Target sequence (P03206 whole entry, looked up): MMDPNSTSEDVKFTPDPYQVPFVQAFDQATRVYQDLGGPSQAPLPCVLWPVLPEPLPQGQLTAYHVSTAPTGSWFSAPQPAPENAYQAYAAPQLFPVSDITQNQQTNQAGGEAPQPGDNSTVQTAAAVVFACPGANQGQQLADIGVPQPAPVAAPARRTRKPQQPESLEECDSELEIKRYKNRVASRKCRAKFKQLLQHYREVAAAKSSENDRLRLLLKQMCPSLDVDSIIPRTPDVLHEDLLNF
FGF22 binding-2 – binders of human FGF22 by thermal shift | 2% of 1,000 active | thermal shift activity, °C (ΔTm) at 38 µM | recombinant FGF22 thermal shift, SYPRO orange fluorescence | shares compounds with FGF22 binding-1;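 active = fitted rise in melting shift crosses a set limit at or below the top valid dose tested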
FGF22 TSA – binders of human FGF22 by thermal shift. AID 743017. Tm shift (activity), % at 38 µM. Thermal shift assay, SYPRO orange, melting temperature shift. 50 tested, under 10 active. shares compounds with FGF22 binding-1;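 active = compounds whose fitted dose curve of melting temperature shift rises past a set threshold within the tested doses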
TSA no protein – compound-only SYPRO artifact for FGF22 binders | shares compounds with FGF22 binding-1 | compound-only SYPRO orange thermal shift counter-screen, no protein | AC50, µM (top dose mostly 38 µM) | 2% of 1,000 active | AID 743019;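 active = rising signal whose fitted curve reaches the 0.54 level within the top valid dose, showing a melting point, actives reach about 13 µM in these data; inactive = the rest, including activity in the opposite direction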; note: value is where the raw curve crosses a fixed level and not half-maximal
* marks the source's active call; other numbers are inactive results; i = inactive; · = not tested or not shown; ! = not confirmed by another sample; [ ] = remark or other dose. A selection: hits, their analogues and other compounds. The true share with any hit is near 3.6%.

SMILES | EBNA-1 inhibitor | GRIN3A LBD mod | DNA FID counter | FGF22 binding-1 | NS3 helicase inh | ZTA counter | FGF22 binding-2 | TSA no protein | others
Cc1ccc(S(=O)(=O)N(C)C[C@@H]2Oc3ccc(NC(=O)Cc4ccccc4)cc3C(=O)N([C@H](C)CO)C[C@@H]2C)cc1 | · | · | · | 0 | · | · | · | ·
O=C(C[C@@H]1C=C[C@@H](NC(=O)Cc2ccccn2)[C@H](CO)O1)NCCc1ccccc1 | · | · | · | 0 | · | · | · | ·
O=C(CCc1ccc(O)cc1)c1c(O)cc(O)cc1O | -7 | 21* | · | 2.8* | · | -3 | 0.51 | 2.9µM*
COCC(=O)N1C[C@H]2[C@@H](c3ccccc31)[C@H](CO)N2C(=O)Nc1ccccc1F | · | · | · | 1.5* | · | · | -0.044 | i
COc1ccc(S(=O)(=O)N(C)C[C@H]2Oc3ccc(NC(=O)Nc4cccc5ccccc45)cc3CC(=O)N([C@H](C)CO)C[C@H]2C)cc1 | · | · | · | 0 | · | · | · | ·
CN(Cc1ccccc1)S(=O)(=O)c1ccccc1Br | · | 5 | · | 0 | · | · | · | ·
O=C(CC1CC1)N1CC2(C1)[C@@H](c1ccccc1)[C@@H](CO)N2S(=O)(=O)Cc1ccccc1 | · | · | · | 1.3* | · | · | -0.11 | i
COc1cc(C(=O)N2C[C@@H]3CCC[C@H]2C3)ccc1OC1CCN(C(C)=O)CC1 | -11 | 1 | -23 | 0 | -10 | -4 | · | ·
S=C(NCc1ccccc1)Nc1ccc2cn[nH]c2c1 | -8 | -12 | -2 | -1 | 0 | -8 | · | ·
COc1cc2nc(N3CCN(c4cc(C)ccc4C)CC3)nc(N)c2cc1OC | 16 | -12 | 22 | -1 | -112 | 2 | · | ·
O=C(Nc1ccc(F)cc1F)Nc1ccc(F)cc1F | 6 | -2 | -3 | 0 | 10 | -3 | · | ·
COC(=O)C[C@H]1CC[C@H]2[C@@H](COc3ccc(NC(=O)c4cccc(Cl)c4)cc3C(=O)N2C)O1 | · | · | · | 0 | · | · | · | ·
C[C@@H]1CN([C@@H](C)CO)C(=O)c2cc(NC(=O)Nc3ccc(C(F)(F)F)cc3)ccc2O[C@@H]1CN(C)Cc1ccc(C(=O)O)cc1 | · | · | · | 2.5* | · | · | 0.03 | i
O=C(C1CC1)N1[C@@H]2CN(S(=O)(=O)c3ccccc3)c3ccccc3[C@@H]2[C@@H]1CO | · | · | · | 1 | · | · | · | ·
CO[C@H]1CN(C)C(=O)c2ccc(NC(=O)Nc3ccc(Cl)cc3)cc2OC[C@H](C)N(C)C[C@@H]1C | · | · | · | 0 | · | · | · | ·
O=c1ccc2cc(S(=O)(=O)N3CCN(c4ccccc4)CC3)ccc2[nH]1 | -10 | -1 | -22 | 0 | 12 | -23 | · | ·
CS(=O)(=O)N1CC(=O)N2[C@H](CO)[C@@H](c3ccc(C#CCc4ccccc4)cc3)[C@H]2C1 | · | · | · | 1.3* | · | · | 0.098 | i
Cc1ccc(S(=O)(=O)N(C)C[C@@H]2Oc3ccc(NC(=O)C4CC4)cc3CC(=O)N([C@@H](C)CO)C[C@@H]2C)cc1 | · | · | · | 0 | · | · | · | ·
O=C(Nc1ccccc1)N1C[C@H]2[C@@H](c3ccccc31)[C@@H](CO)N2C(=O)c1ccncc1 | · | · | · | 1.4* | · | · | -0.096[42 µM] | i
COc1ccccc1CNC(=O)C[C@@H]1C[C@@H]2c3cc(NC(=O)c4ccc5c(c4)OCO5)ccc3O[C@@H]2[C@H](CO)O1 | · | · | · | 0 | · | · | · | ·
COc1cc(NC(=O)c2cnc(N)o2)cc(C(=O)Nc2cccc(C(F)(F)F)c2)c1 | 6 | 5 | · | 2.2*! | · | 1 | 0.14 | i
Cc1ccccc1-c1ccc([C@H]2[C@@H](CO)N3CCCCN(Cc4cccnc4)C[C@H]23)cc1 | · | · | · | 1.3* | · | · | -0.039[42 µM] | i
CC(C)NC(=O)N1[C@H](CO)[C@H](c2ccccc2-c2ccc(F)cc2)[C@@H]1C#N | · | · | · | 1.8* | · | · | 0.22 | i
COc1ccc(S(=O)(=O)Nc2cccc3c2O[C@@H](CN(C)Cc2ccc(C(F)(F)F)cc2)[C@H](C)CN([C@@H](C)CO)C3=O)cc1 | · | · | · | 0 | · | · | · | ·
Cc1ccc(OCc2nnc(SCCN3CCOCC3)n2C)cc1 | 7 | 0 | -3 | · | 3 | 2 | · | ·
SMILES | EBNA-1 inhibitor | GRIN3A LBD mod | DNA FID counter | FGF22 binding-1 | NS3 helicase inh | ZTA counter | FGF22 binding-2 | TSA no protein | others
CCCCNC(=O)Nc1ccc(Br)cn1 | -3 | 0 | -7 | · | 0 | -9 | · | ·
Cc1ccccc1-c1ccccc1[C@H]1[C@@H](CO)N(C(=O)c2ccccc2)[C@H]1C#N | · | · | · | 1.7* | · | · | 0.13[42 µM] | i
CN1C(=O)c2cc(NC(=O)c3cccc(F)c3)ccc2OC[C@H]2O[C@@H](CC(=O)NCc3ccccc3)CC[C@H]21 | · | · | · | 1.7* | · | · | -0.023[42 µM] | i
C=C(C1=CCN(S(=O)(=O)C(C)(C)C)[C@H]1CCO)c1ccccc1 | · | 2 | · | 15* | · | · | 0.047 | i
CN(c1ccccc1)S(=O)(=O)c1cccc(NC(=O)c2ccc3ncsc3c2)c1 | -17 | -3 | -15 | 1.4* | -21 | 10 | -0.047 | i
O=C(O)c1ccc(S(=O)(=O)NN=Cc2c[nH]c3ccccc23)cc1 | · | · | · | 0 | · | · | · | ·
Cc1cccc(C(=O)NCC(=O)N2CCN(c3ccc(Cl)cc3)CC2)c1 | 0 | -2 | -28 | 0 | 11 | 0 | · | ·
COc1ccc2c(/C=N/NS(=O)(=O)c3ccc(C)cc3)c[nH]c2c1 | -2 | 33* | 3 | 2.7* | -15 | 17 | -0.21 | i
COc1ccc(CNC(=O)CSc2nnc3c(n2)[nH]c2ccc(C)cc23)cc1 | -1 | 0 | -7 | -1 | -20 | -3 | · | ·
CCOc1ccc(NS(=O)(=O)c2ccc(C(=O)NNC(=O)c3ccccc3O)cc2)cc1 | -15 | 4 | · | 1.4* | · | -7 | 0.018 | i
CCN1CCc2c(sc(NC(=O)c3ccc(S(=O)(=O)N(CC)c4ccccc4)cc3)c2C(N)=O)C1 | 3 | -3 | -8 | 28* | 31 | -12 | 0.017 | i
CCCNC(=O)COC(=O)c1ccccc1C(=O)N(C)C1CCCCC1 | 4 | -4 | -18 | 14* | -1 | -8 | -0.085 | i | FGF22 TSA=0
CO[C@@H]1CN(C)C(=O)c2ccc(NC(C)=O)cc2OC[C@@H](C)N(C(=O)Cc2ccccn2)C[C@H]1C | · | · | · | 1.4* | · | · | 0.036[42 µM] | i
O=C(CNS(=O)(=O)c1ccccc1)OCC(=O)c1c[nH]c2ccccc12 | · | -4 | · | 2.1* | · | -15 | 0.1 | i
